# In the library only some 6% were active in any assay of this set; here they are far more common.
# HUVEC inhibit – inhibitors of HUVEC proliferation, primary screen, cell-based, 384-well. CellTiter-Glo luminescence, 72 h; active compounds read low. viability, % at 10 µM (by protocol). 1.1% of 86,000 active. AID 648, 2007;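 active = viability at or below 30%; inactive = viability above 30%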;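 also: 100% = median luminescence of DMSO-only cell control wells on each plate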
# PTK2B oligo ant – antagonists of Pyk2 self-association, primary screen, Q293 cells, FERM NanoBiT luminescence, HTS; z-score (the deposit names both 25 µM and 10 µM); active compounds read low; 0.83% of 99,000 active;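 active = Z-score of -3 or lower, scaled per plate to the spread of control and sample wells; inactive = z-score above -3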;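 also: negative z-score means lost luminescence so less FERM oligomerization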
# Jurkat tox 60K – cytotoxicity toward Jurkat T cells, primary screen, cytotoxicity control, cell-based, Jurkat E6.1, 60K MLSMR library. Jurkat E6.1 viability, ATP luminescence, 48 h. inhibition, % at 4 µM. 1.2% of 56,000 active;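 active = inhibition above the mean inhibition of all tested compounds plus 3 SD, cut at about 28% in these data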
# H69AR inhibit – proliferation blockers of H69AR lung cancer cells, primary screen, cell-based, human, 86K library | H69AR lung tumor viability, ATP luminescence, 72 h; active compounds read low | viability, % at 10 µM | 6% of 85,000 active;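 active = viability at or below 40%; inactive = viability above 40%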;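 also: multidrug resistant small cell line overexpressing MRP-1 efflux transporter; 100% = mean luminescence of untreated control wells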
# cytoskel mod – modifiers of F-actin cytoskeleton organization, primary screen, imaging, HUVEC, phalloidin staining, high-content imaging; inhibition, % at 2 µM; 0.18% of 91,000 active; AID 836, 2007; HUVEC TNFa F-actin phalloidin imaging;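 active = inhibition above the batch mean plus 3 SD and confirmed as a hit by visual image inspection, cut at about 30% in these data, passing the limit was not always enough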
# Lung fibro prol – antiproliferative effect on LL 47 fibroblasts – human, LL 47 cells, CellTiter-Glo luminescence, primary screen; LL 47 human lung fibroblast viability, ATP luminescence; active compounds read low; viability, % at 10 µM; 1.1% of 85,000 active;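 active = viability at or below 50% in the single dose screen; inactive = viability above 50%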;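 also: compound exposure lasted 72 h before the ATP readout; 100% = median luminescence of untreated cell-only wells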
#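 test system = LL 47 human lung fibroblasts | amount = 1,150 fibroblasts seeded per well | medium = 15% FBS in IMEM | times = overnight cell rest, 72 h compound treatment at 37 °C | measured by = CellTiter-Glo luminescence measuring cellular ATP | read-out = viability percentage against median untreated-cell control | benchmarks = cell-only wells, no compound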
# An asterisk follows results filed as active; . = no result shown.
SMILES,HUVEC inhibit,PTK2B oligo ant,Jurkat tox 60K,H69AR inhibit,cytoskel mod,Lung fibro prol
OCC12CO[C@@H]3c4ccccc4[C@H](OC1)N32 (stereo not given in full),95,0.28,.,96,-9,97
Cc1ccc2nc3c(cc2c1)CC1(C(=O)N(C)C(=O)N(C)C1=O)C1CCCCN31 (stereo not given),107,-0.05,-4,63,-20,107
Cc1cccc(CN(C)C)c1OC(=O)N(C)C,97,-0.01,3,98,26,101
NS(=O)(=O)c1ccc(N=Cc2c(O)n(C3CCCCC3)c(=O)n(C3CCCCC3)c2=O)cc1,1.8*,-1,1,0.9*,-14,39*
FC(F)(F)c1ccc2c(c1)ncn2C1CCN(Cc2nnnn2C2CCCCC2)CC1,85,0.11,16,37*,7,96
O=C(c1cccs1)c1cn(Cc2ccccc2Cl)c2ccccc12,93,-0.72,.,34*,1,92
Cc1nc2c(=O)n(C)c(=O)nc-2n(C)n1,5.6*,-2.3,.,2.6*,3,2.5*
O=C(c1ccco1)c1cn(Cc2ccc(Cl)cc2)c2ccccc12,71,-0.54,.,11*,.,95
O=P(Nc1ccccc1)(Nc1ccccc1)Oc1cccc(Cl)c1,.,-2.2,.,.,-11,.
CN1CSC(=S)N(C)C1,102,0.76,.,28*,20,99
O=C(Cn1cc(C(=O)c2ccccc2)c2ccccc21)NCc1ccco1,.,-3.2*,-2,.,15,.
O=C(c1ccccc1)c1cn(CC(=O)N2CCCc3ccccc32)c2ccccc12,91,-2.1,.,62,6,90
COc1ccc(Oc2cc(NC(=O)c3nn(C)cc3[N+](=O)[O-])cc([N+](=O)[O-])c2)cc1,.,-3.7*,.,.,24,.
Cc1ccc(-c2nc(N(C)C3CCN(C)CC3)c3ccccc3n2)cc1,4.3*,-1.1,.,2.7*,.,38*
N#Cc1ccccc1Cn1cc(C(=O)c2cccs2)c2ccccc21,89,-2.6,-4,90,9,88
O=C1CC(N2CCC(n3c(=O)[nH]c4ccccc43)CC2)C(=O)N1c1ccc(F)cc1 (stereo not given),92,-0.01,0,103,-3,92
CCCCCCn1c(O)c(C=NC2CCCCC2N)c(=O)[nH]c1=O (stereo not given),5.0*,.,-6,29*,0,81
CC(C)C12CN3CC(C(C)C)(CN(C1)C3c1cccnc1)C2=O (stereo not given),97,-0.58,.,94,-8,97
Cn1c(N2CCNCC2)nc2ccccc21,101,0.17,.,83,-3,93
O=c1[nH]c2ccccc2n1C1CCN(CCCC(c2ccc(F)cc2)c2ccc(F)cc2)CC1,2.7*,.,.,1.7*,.,69
Nc1c(C(=O)OCC2CCCO2)c2nc3ccccc3nc2n1Cc1cccs1 (stereo not given),60,-2.2,0,39*,-7,97
Cn1c(O)c(C=Nc2ccc(Cl)cc2)c(=O)n(C)c1=O,82,0.45,-7,97,-8,108
CCOC(=O)C1=C(C)OC(N)=C(C#N)C12C(=O)N(C)c1ccccc12 (stereo not given),109,-0.6,.,101,5,107
COc1ccccc1OCCCn1cc(C(=O)c2ccco2)c2ccccc21,76,-1.2,-3,53,-6,97
CC(=NCCCN1CCCCC1)c1c(O)n(Cc2ccccc2)c(=O)[nH]c1=O,102,0.46,1,71,8,105
C#CCN1C(=O)C2(C(C#N)=C(N)OC(C)=C2C(=O)OCc2ccccc2)c2ccccc21 (stereo not given),98,-1.1,-1,30*,-8,.
CCn1nc(-c2ccccc2)nc2c(=O)n(C)c(=O)nc1-2,.,-0.25,27,.,.,.
CN(C)C(=O)On1c(-c2ccccc2)nc2ccc(Cl)cc21,98,-1.5,.,38*,-5,90
Cc1nc2cc(C(F)(F)F)ccc2n1C1CCN(Cc2nnnn2Cc2cccs2)CC1,89,-1.6,.,77,.,94
Cc1cccc(C)c1OP(N)(=O)OCC(F)(F)F (stereo not given),.,-0.15,.,.,.,.
